The values below come from ChEMBL document CHEMBL6134769, “Discovery of N-substituted-2-oxoindolin benzoylhydrazines as c-MET/SMO modulators in EGFRi-resistant non-small cell lung cancer” (RSC Med Chem, 2025).

Activity calls are given as the source filed them. The calls are words filed in the database; no cut-off is given here.

A short description of assay [1]: Antiproliferative activity against human PC9-OR cells assessed as reduction in cell viability measured after 72 hrs by MTS assay. A general note: Tetrazolium dyes change colour on reduction, which living cells bring about.
The target of assay [2] is Insulin-like growth factor 1 receptor (Homo sapiens) (UniProt P08069). The assay can be described thus: Inhibition of human N-terminal GST-fused IGF1R cytoplasmic domain (959 to 1367 (end)residues) expressed in baculovirus expression system at 20 uM measured after 1 hr in presence of peptide substrate and ATP by off-chip mobility shift assay relative to control. Put shortly: (§1)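 Off-chip mobility shift assay. Product and substrate peptides were separated; activity was taken as P/(P+S). Complete reaction was set as 0% inhibition and enzyme-free background as 100%. Run in triplicate, mean ± SD.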
Chain of Insulin-like growth factor 1 receptor (Homo sapiens) (P08069 31-736 limits assumed): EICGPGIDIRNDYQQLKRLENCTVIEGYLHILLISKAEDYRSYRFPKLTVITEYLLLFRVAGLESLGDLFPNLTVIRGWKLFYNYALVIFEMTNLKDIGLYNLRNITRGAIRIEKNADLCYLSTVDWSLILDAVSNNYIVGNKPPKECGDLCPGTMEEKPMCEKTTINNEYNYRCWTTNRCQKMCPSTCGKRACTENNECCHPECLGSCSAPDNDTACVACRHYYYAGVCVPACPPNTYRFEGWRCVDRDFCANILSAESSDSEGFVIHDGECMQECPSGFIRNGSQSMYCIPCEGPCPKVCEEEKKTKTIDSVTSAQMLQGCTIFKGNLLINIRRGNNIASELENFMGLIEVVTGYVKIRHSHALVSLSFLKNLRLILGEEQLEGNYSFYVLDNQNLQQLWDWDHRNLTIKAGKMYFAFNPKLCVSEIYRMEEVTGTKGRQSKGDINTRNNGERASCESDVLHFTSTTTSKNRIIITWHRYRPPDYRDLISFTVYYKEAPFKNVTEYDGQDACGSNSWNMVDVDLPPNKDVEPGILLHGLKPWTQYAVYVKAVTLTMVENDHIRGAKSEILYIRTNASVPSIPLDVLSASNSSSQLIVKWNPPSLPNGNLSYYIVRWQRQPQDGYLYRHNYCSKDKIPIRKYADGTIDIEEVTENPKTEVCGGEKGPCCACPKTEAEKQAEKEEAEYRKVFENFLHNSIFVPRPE
Chain of Insulin-like growth factor 1 receptor (Homo sapiens) (P08069 741-1367 limits assumed): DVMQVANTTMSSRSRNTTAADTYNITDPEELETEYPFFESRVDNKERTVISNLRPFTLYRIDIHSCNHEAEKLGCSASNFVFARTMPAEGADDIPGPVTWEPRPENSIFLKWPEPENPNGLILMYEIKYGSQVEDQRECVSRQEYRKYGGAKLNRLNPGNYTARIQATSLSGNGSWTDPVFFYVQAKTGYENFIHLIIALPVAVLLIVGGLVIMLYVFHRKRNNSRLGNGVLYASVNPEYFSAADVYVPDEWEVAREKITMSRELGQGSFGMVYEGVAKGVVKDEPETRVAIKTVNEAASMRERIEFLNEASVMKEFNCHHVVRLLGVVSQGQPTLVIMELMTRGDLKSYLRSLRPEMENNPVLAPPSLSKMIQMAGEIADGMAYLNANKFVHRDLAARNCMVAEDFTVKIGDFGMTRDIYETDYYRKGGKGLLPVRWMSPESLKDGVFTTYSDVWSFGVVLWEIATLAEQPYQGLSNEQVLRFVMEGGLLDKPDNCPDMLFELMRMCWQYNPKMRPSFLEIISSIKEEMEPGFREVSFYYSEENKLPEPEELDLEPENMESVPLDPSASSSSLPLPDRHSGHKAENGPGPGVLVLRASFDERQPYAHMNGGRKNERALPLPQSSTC

The target of assay [3] is Tyrosine-protein kinase Lck (Homo sapiens) (UniProt P06239). The assay can be described thus: Inhibition of human full-length N-terminal GST-fused LCK (1 to 509 (end)residues) expressed in baculovirus expression system at 20 uM measured after 1 hr in presence of peptide substrate and ATP by off-chip mobility shift assay relative to control. An outline of the steps: as §1
Chain of Tyrosine-protein kinase Lck (Homo sapiens) (P06239 2-509 limits assumed): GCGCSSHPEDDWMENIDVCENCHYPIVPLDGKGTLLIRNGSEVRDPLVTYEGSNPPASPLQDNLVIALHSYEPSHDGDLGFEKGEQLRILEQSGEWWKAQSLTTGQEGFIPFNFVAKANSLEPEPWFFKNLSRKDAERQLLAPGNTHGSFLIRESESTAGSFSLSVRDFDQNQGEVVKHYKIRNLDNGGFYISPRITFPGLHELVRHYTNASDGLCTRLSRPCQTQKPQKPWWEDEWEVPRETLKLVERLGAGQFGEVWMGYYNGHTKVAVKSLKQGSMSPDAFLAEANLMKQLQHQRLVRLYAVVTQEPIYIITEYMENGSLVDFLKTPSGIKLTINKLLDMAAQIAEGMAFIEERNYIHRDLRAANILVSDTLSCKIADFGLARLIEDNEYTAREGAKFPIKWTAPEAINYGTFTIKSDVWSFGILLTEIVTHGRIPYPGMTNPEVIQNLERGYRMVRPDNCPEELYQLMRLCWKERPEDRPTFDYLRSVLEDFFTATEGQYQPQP

Assay [4] concerns the target Vascular endothelial growth factor receptor 2 (Homo sapiens) (UniProt P35968). Put plainly: Inhibition of human N-terminal GST-fused KDR cytoplasmic domain (790 to 1356 (end)residues) expressed in baculovirus expression system at 20 uM measured after 1 hr in presence of peptide substrate and ATP by off-chip mobility shift assay relative to control. An outline of the steps:
as §1

In assay [5] the target is T1, Tyrosine-protein kinase ITK/TSK (Homo sapiens) (UniProt Q08881).
T1 sequence (whole entry): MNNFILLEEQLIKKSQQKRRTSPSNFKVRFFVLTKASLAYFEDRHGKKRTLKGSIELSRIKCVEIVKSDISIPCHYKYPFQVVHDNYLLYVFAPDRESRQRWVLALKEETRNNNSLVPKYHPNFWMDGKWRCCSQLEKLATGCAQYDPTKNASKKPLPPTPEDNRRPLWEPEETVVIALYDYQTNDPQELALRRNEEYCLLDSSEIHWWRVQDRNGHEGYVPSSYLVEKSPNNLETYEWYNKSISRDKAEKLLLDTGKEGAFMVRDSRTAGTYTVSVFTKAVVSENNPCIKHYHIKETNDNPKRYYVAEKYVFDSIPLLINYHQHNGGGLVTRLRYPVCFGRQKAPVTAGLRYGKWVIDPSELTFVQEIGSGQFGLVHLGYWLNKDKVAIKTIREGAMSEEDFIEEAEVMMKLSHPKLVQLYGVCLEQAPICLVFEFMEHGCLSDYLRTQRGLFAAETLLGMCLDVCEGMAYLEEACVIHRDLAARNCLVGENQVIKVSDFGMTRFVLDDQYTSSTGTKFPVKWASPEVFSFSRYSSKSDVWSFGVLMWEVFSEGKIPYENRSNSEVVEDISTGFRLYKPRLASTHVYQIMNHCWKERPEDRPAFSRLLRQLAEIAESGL
Put plainly: Inhibition of human full-length N-terminal GST-fused ITK (2 to 620 (end)residues) expressed in baculovirus expression system at 20 uM measured after 1 hr in presence of peptide substrate and ATP by off-chip mobility shift assay relative to control. Put shortly: as §1

Assay [6] is described as follows: Inhibition of human full-length N-terminal GST-fused SRC (1 to 536 (end)residues) expressed in baculovirus expression system at 20 uM measured after 1 hr in presence of peptide substrate and ATP by off-chip mobility shift assay relative to control. An outline of the steps:
as §1

Assay [7] addresses T2, Tyrosine-protein kinase JAK3 (Homo sapiens) (UniProt P52333).
T2 sequence (whole entry): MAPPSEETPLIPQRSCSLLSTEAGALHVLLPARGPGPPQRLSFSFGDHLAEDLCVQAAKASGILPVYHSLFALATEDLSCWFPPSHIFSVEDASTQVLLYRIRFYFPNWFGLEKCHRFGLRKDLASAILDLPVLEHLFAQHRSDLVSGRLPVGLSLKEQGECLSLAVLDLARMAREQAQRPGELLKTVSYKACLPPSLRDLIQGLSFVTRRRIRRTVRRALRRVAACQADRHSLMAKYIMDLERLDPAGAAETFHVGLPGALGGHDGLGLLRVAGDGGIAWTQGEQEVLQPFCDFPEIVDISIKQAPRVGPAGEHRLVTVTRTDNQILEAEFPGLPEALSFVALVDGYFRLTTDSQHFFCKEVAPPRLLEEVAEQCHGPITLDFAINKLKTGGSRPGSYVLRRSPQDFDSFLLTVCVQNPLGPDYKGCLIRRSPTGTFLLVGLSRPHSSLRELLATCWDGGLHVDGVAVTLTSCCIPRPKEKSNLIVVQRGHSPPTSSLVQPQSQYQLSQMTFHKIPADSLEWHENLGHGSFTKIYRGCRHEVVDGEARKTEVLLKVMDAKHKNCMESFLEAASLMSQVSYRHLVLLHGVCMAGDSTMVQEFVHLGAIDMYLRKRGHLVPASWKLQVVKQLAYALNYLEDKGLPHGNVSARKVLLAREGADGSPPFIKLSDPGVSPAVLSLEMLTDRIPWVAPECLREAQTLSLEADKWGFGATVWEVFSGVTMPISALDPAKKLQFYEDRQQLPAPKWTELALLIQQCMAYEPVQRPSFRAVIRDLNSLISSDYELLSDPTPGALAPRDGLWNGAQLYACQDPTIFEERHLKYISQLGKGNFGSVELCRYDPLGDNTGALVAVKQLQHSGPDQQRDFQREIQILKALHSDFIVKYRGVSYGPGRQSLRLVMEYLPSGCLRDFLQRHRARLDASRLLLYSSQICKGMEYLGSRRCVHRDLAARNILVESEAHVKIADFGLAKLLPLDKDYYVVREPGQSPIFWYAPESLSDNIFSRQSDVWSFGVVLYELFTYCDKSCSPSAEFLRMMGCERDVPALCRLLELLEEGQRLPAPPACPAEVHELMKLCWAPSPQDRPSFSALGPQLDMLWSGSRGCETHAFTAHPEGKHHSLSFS
The assay can be described thus: Inhibition of human N-terminal His-tagged JAK3 catalytic domain (795 to 1124 (end)residues) expressed in baculovirus expression system at 20 uM measured after 1 hr in presence of peptide substrate and ATP by off-chip mobility shift assay relative to control. An outline of the steps: as §1

Assay [8] has as its target Tyrosine-protein kinase CSK (Homo sapiens) (UniProt P41240). The assay can be described thus: Inhibition of human full-length N-terminal GST-fused CSK (1 to 450 (end)residues) expressed in baculovirus expression system at 20 uM measured after 1 hr in presence of peptide substrate and ATP by off-chip mobility shift assay relative to control. Put shortly: as §1
Assay [9] addresses Protein smoothened (Homo sapiens, UniProt Q99835). The assay can be described thus: Inhibition of SMO in human HCC827 Gefitinib-resistant (GR) cells assessed as reduction in GLI1 expression at antiproliferative IC50 measured after 72 hrs by Western blot analysis. The class given is functional, cell-based. To be noted: HCC827 Gefitinib-resistant (GR) cell. (In general: In western blotting, separated proteins are transferred to a membrane and probed.)

Assay [10] concerns the target Protein-tyrosine kinase 2-beta (Homo sapiens) (UniProt Q14289). Put plainly: Inhibition of human full-length N-terminal GST-fused PYK2 (1 to 967 (end)residues) expressed in baculovirus expression system at 20 uM measured after 1 hr in presence of peptide substrate and ATP by off-chip mobility shift assay relative to control. An outline of the steps: as §1

As usually defined, the IC50 is the concentration that inhibits the measured activity by half. A word on the inhibition: it is the change of the read-out against control, counted positive when it falls.

Chain of Protein-tyrosine kinase 2-beta (Homo sapiens) (Q14289 whole entry, looked up, the tested form may be a part): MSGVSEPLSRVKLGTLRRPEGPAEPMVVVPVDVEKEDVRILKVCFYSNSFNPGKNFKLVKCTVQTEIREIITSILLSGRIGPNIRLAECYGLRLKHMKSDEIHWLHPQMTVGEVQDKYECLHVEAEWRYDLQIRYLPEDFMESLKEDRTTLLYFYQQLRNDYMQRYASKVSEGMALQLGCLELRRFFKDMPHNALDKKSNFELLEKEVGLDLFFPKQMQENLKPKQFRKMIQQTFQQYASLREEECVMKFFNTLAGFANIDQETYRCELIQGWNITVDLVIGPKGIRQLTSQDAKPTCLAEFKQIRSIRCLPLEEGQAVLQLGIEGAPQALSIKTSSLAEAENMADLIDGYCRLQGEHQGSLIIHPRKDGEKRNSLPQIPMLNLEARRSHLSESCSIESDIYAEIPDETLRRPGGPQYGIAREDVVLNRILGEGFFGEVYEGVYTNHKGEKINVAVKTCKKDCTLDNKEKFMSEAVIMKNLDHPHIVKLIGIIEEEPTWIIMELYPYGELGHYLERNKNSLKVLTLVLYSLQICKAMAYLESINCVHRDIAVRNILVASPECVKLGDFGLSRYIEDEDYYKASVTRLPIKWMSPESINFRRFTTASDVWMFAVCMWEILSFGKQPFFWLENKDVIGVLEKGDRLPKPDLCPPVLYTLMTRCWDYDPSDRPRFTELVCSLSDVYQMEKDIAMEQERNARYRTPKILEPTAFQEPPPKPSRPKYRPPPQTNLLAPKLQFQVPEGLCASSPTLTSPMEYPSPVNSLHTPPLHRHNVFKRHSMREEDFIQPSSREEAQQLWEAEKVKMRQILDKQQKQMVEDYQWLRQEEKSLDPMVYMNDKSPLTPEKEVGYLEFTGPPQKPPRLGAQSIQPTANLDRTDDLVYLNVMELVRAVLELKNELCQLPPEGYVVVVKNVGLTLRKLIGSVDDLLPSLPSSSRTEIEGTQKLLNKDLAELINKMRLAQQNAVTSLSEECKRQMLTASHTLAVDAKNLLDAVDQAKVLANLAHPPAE
Chain of Protein smoothened (Q99835 whole entry): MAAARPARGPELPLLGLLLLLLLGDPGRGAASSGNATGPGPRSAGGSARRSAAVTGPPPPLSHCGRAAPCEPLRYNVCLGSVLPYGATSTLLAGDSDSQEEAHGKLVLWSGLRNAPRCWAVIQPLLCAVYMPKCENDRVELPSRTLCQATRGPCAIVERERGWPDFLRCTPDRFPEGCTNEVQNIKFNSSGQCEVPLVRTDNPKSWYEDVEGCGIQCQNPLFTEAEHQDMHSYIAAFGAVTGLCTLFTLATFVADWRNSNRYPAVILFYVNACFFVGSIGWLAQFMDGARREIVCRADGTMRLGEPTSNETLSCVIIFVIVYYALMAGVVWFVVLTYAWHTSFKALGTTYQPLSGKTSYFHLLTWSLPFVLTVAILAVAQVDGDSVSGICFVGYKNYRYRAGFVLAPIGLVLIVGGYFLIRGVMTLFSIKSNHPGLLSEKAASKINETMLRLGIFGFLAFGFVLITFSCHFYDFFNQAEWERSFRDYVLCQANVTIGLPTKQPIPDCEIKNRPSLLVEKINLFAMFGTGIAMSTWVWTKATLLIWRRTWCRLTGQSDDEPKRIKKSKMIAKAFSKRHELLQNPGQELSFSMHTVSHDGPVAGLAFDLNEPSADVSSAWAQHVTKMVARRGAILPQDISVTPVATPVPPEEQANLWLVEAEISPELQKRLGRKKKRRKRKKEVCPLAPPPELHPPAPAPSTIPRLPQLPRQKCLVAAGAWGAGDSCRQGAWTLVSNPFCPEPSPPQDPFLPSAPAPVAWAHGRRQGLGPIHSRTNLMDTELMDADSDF
Chain of Vascular endothelial growth factor receptor 2 (Homo sapiens) (P35968 whole entry, the tested form may be a part): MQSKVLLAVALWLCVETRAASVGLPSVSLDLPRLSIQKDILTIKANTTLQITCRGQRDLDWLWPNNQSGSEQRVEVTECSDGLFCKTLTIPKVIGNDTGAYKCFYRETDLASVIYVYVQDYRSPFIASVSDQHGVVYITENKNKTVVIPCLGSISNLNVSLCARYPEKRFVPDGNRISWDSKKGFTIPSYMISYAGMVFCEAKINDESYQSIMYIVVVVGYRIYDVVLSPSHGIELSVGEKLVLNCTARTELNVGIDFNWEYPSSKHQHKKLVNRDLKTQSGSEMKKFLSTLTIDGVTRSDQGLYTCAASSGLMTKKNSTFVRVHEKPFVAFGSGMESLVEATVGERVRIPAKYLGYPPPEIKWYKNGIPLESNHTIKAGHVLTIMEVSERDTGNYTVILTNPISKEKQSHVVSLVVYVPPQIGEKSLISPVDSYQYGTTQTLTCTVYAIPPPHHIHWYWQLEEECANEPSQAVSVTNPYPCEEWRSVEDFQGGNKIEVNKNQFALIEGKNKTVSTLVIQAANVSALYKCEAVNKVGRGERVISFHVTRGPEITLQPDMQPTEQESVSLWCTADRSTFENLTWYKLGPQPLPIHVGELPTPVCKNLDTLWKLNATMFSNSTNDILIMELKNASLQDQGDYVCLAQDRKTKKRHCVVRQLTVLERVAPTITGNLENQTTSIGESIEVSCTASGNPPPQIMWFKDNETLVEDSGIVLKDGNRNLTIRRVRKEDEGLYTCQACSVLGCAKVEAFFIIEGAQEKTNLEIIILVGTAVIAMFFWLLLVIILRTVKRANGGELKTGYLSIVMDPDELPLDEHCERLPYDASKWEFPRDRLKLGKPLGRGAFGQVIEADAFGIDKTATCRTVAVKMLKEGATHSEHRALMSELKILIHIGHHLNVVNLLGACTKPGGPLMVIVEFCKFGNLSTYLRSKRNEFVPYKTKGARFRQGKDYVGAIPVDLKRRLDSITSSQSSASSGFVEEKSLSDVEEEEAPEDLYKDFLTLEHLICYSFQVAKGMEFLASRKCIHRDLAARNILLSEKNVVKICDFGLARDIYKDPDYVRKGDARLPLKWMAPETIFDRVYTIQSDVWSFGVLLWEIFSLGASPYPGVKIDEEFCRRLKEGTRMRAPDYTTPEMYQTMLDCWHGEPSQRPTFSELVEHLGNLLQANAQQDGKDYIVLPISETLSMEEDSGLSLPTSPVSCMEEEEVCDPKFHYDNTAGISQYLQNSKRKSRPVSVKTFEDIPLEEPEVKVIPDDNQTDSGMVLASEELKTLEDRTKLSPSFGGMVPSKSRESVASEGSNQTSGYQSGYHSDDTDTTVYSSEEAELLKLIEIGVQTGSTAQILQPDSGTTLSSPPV

Regarding `O=C(CN1C(=O)/C(=N\NC(=O)c2cc(Br)ccc2O)c2c(Br)cccc21)Nc1ccc([N+](=O)[O-])cc1`, in assay [1], the IC50 was found to be 4.05 µM. Also, the inhibition was 66% in [2]; 66.8% in [3]; 61.2% in [4]; 56.7% in assay [5]; 50.7% in assay [6]; 78.9% in assay [7]. Further, the values for the inhibition in assay [8] and in assay [10] were 82.9% and 45.1%, respectively. For the same compound, the “GLI1 expression reduction (qualitative)” value in assay [9] is “Active”.

With `Cc1ccc(NC(=O)CN2C(=O)/C(=N\NC(=O)c3cc(Br)ccc3O)c3ccc(Cl)cc32)cc1`, in assay [1], the IC50 worked out at 2.27 µM. For the same compound, the inhibition in assay [2] was determined as 55.3%; in [3], 71.5%; in [4], 66.6%; in [5], 58.9%; in [6], 64.3%; in assay [7] it was 76.6%. In addition, the inhibition in assay [8] came to 82.1%; in [10] it was 49.7%. Moreover, in assay [9], the “GLI1 expression reduction (qualitative)” value was “Active”.

With `Cc1ccc(NC(=O)CN2C(=O)/C(=N\NC(=O)c3cc(Br)ccc3O)c3ccc(Br)cc32)cc1`, in [1], the IC50 is 2.08 µM. Besides, the inhibition is 54% in assay [2]; 69.3% in assay [3]; 63.5% in assay [4]; 52.8% in assay [5]; 56.5% in [6]; 72.4% in [7]. Further, the inhibition was found to be 86.1% in [8] and 48.5% in assay [10]. In addition, the “GLI1 expression reduction (qualitative)” value in assay [9] is “Active”.

Take `Cc1ccc(NC(=O)CN2C(=O)/C(=N\NC(=O)c3cc(Br)ccc3O)c3ccccc32)cc1`: in [1], the IC50 was 9.51 µM. For the same compound, the inhibition in assay [2] worked out at 80.2%; in assay [3], 84.8%; in assay [4], 81.4%; in [5] it was 70.3%; in assay [6] it was 49.3%; in assay [7], 83.8%. For the same compound, the values for the inhibition in assay [8] and in assay [10] were 93.5% and 49.9%, respectively. Also, the “GLI1 expression reduction (qualitative)” value in assay [9] was “Active”.
